Measured values collected from several papers.
Each line is one published result; the experiments were not run side by side.
Target: Serine/threonine-protein kinase ULK2 (ULK2, Homo sapiens, UniProt Q8IYT8)
Sequence (Q8IYT8 1-1036, as in one of the studies): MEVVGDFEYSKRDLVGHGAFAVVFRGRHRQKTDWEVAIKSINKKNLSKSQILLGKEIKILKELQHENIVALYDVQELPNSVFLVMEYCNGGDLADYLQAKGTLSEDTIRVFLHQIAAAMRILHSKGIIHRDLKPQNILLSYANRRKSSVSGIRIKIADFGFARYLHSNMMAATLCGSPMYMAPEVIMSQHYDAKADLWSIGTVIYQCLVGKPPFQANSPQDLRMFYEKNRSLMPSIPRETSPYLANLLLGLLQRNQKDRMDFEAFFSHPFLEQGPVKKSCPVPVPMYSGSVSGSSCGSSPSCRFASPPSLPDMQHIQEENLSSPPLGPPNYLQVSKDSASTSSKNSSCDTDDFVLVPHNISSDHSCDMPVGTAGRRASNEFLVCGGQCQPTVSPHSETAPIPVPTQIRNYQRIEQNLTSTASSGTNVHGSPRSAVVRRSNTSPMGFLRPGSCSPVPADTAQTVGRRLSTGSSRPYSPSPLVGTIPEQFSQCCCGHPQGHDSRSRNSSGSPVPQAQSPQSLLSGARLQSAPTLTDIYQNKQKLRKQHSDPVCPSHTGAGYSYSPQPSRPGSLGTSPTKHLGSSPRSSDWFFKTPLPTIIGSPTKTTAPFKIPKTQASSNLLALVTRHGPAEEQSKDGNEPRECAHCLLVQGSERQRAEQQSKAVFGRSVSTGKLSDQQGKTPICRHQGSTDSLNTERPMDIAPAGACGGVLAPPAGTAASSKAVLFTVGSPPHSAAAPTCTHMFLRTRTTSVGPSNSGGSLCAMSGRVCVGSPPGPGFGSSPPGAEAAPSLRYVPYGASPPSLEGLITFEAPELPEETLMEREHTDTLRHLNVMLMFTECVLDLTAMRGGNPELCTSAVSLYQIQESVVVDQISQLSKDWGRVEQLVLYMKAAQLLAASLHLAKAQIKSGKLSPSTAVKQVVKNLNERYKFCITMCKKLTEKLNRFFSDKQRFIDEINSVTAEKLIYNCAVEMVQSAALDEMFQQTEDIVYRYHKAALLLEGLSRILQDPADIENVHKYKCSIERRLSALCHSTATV

C#Cc1cc(-c2cc(Nc3nc(N[C@@H](C)c4ccc(F)cn4)ncc3Cl)n[nH]2)ccc1C=O
inhibition (enzyme activity, inhibitor; 0.2 µM): 5.21%

C=CC(=O)N1CCC([C@@H]2CCNc3c(C(N)=O)c(-c4ccc(Oc5ccccc5)cc4)nn32)CC1
inhibition (enzyme activity, inhibitor; 1 µM): 8%

CCCCC(=O)Nc1ccc(-c2ccc3ncn(CCC)c(=O)c3c2)cn1
remaining binding (binding, competition with immobilised ligand; 0.5 µM): 100%

Cc1ccc(NC(=O)c2ccnc(C(F)(F)F)c2)cc1-c1cc(OCCO)nc(N2CCOCC2)c1
remaining binding (binding; 1 µM): 100%

COc1ccc2oc(-c3ccc4nc(N)oc4c3)c/c(=N\c3ccccc3NC(=O)CCN)c2c1
remaining binding (binding; 1 µM): 106%

C=CC(=O)N1CCC[C@@H](n2nc(-c3ccc(Oc4ccccc4)cc3)c3c(N)ncnc32)C1
inhibition (enzyme activity, inhibitor; 1 µM): 13%

CN1CCN(C(=O)c2ccc(NC(=O)Nc3ccc(N(C)c4ccnc(Nc5ccc(CS(C)(=O)=O)cc5)n4)cc3)cc2)CC1
remaining binding (binding; 1 µM): 78%

N#Cc1ccc(NC(=O)Nc2ccccc2)cc1
remaining binding (cell-free assay, competition with immobilised ligand; 25 µM): 86%
